The values that follow come from ChEMBL document CHEMBL3525994, “Lysosomal sequestration (trapping) of lipophilic amine (cationic amphiphilic) drugs in immortalized human hepatocytes (Fa2N-4 cells)” (Drug Metab Dispos, 2013).

One may read the IC50 as the concentration needed to halve the response being measured. Usually inhibition stands for how much of the control response was suppressed.

A short description of series [1]: Drug uptake in lysosomes of human Fa2N-4 cells assessed as inhibition of LysoTracker Red fluorescence after 30 mins. The conditions noted are these: Fa2N-4, 0.5 h. The series is classed as ADME, cell-based, Lysosome.
Series [2] is described as follows: Drug uptake in lysosomes of human Fa2N-4 cells assessed as inhibition of LysoTracker Red fluorescence at 500 uM after 30 mins relative to control. The series is classed as cell-based, Lysosome. The following applies: Fa2N-4 cells (lysosomes), probe LysoTracker Red. The method in brief: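 Fa2N-4 cells at 50,000/well on collagen, rinsed with PBS. Drug (methanol stock diluted in supplemented modified Chee's medium; final 1–500 μM) with LysoTracker Red 50 nM final, 30 min, 37°C, triplicate. Cells PBS-rinsed and solubilised in acetonitrile. Fluorescence read at ex 530/em 590 nm. Medium kept for LDH release.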

A short description of series [3]: Drug uptake in lysosomes of human Fa2N-4 cells assessed as cellular partitioning measured per 10^6 cells at 1 uM after 5 mins by LC-MS analysis. The series is classed as ADME, cell-based, Lysosome. The following applies: fa2n-4, 5 min. The method in brief: (§1)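 Fa2N-4 cells, plated at 50,000/well on collagen in MFE with 10% newborn calf serum, switched to serum-free medium after attachment and used 36–48 h after plating. Substrate 1 μM in serum-free MFE, 37±1°C. Cells and substrate solution preincubated apart 5 min, then combined (± ammonium chloride 50 mM, nigericin 10 μM plus monensin 20 μM, or co-drug). Stopped with ice-cold PBS, washed, lysed in acetonitrile with internal standard, quantified by LC-MS/MS.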

A short description of series [4]: Drug uptake in lysosomes of human Fa2N-4 cells assessed as cellular partitioning measured per 10^6 cells at 1 uM after 5 mins by LC-MS analysis in presence of ammonium chloride. The series is classed as ADME, cell-based, Lysosome. The conditions noted are these: fa2n-4, 5 min. The method in brief: as §1
Series [5] in a line: Drug uptake in lysosomes of human Fa2N-4 cells assessed as cellular partitioning at 1 uM preincubated with chloroquine followed by compound treatment measured after 5 mins by LC-MS analysis. Type of series: ADME, cell-based, Lysosome. The following applies: fa2n-4, 5 min. The essentials: (§2)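 Inhibitor is ammonium chloride 50 mM or chloroquine 200 μM. Three orders of addition: added together with substrate; added 5 min before substrate and left in; or added 5 min before substrate, then cells washed before substrate. Stopped with ice-cold PBS, acetonitrile lysis with internal standard, LC-MS/MS.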

The nature of series [6]: Drug uptake in lysosomes of human Fa2N-4 cells assessed as cellular partitioning at 1 uM up to 10 mins by LC-MS analysis. The conditions noted are these: fa2n-4, 10 min. The series is classed as ADME, cell-based, Lysosome. The essentials: as §1
Series [7] in a line: Drug uptake in lysosomes of human Fa2N-4 cells assessed as cellular partitioning at 1 uM measured at 10 mins by LC-MS analysis in presence of ammonium chloride. The series is classed as ADME, cell-based, Lysosome. The conditions noted are these: fa2n-4, 10 min. The method in brief: as §1
Series [8] is described as follows: Drug uptake in lysosomes of human Fa2N-4 cells assessed as cellular partitioning at 1 uM co-incubated with ammonium chloride for 5 mins by LC-MS analysis. Type of series: ADME, cell-based, Lysosome. The conditions noted are these: fa2n-4, 5 min. The essentials: as §1
Series [9] can be described thus: Drug uptake in lysosomes of human Fa2N-4 cells assessed as cellular partitioning at 1 uM co-incubated with chloroquine for 5 mins by LC-MS analysis. The series is classed as ADME, cell-based, Lysosome. The conditions noted are these: fa2n-4, 5 min. The essentials:
as §2

Series [10] in a line: Drug uptake in lysosomes of human Fa2N-4 cells assessed as cellular partitioning at 1 uM preincubated with ammonium chloride followed by compound treatment measured after 5 mins by LC-MS analysis. The series is classed as ADME, cell-based, Lysosome. The conditions noted are these: fa2n-4, 5 min. The essentials: as §2
Series [11] can be described thus: Drug uptake in lysosomes of human Fa2N-4 cells assessed as cellular partitioning at 1 uM preincubated with ammonium chloride for 5 mins followed by media washout and compound treatment measured after 5 mins by LC-MS analysis. The series is classed as ADME, cell-based, Lysosome. The conditions noted are these: fa2n-4, 5 min. The method in brief: as §2
Series [12] is described as follows: Drug uptake in lysosomes of human Fa2N-4 cells assessed as cellular partitioning at 1 uM preincubated with chloroquine for 5 mins followed by media washout and compound treatment measured after 5 mins by LC-MS analysis. The series is classed as ADME, cell-based, Lysosome. The conditions noted are these: fa2n-4, 5 min. The essentials:
as §2

The nature of series [13]: Drug uptake in lysosomes of human Fa2N-4 cells assessed as cellular partitioning at 1 uM after 5 mins by LC-MS analysis in presence of ammonium chloride. Type of series: ADME, cell-based, Lysosome. The following applies: fa2n-4, 5 min. The essentials:
as §1

The nature of series [14]: Drug uptake in lysosomes of human Fa2N-4 cells assessed as cellular partitioning at 1 uM after 5 mins by LC-MS analysis in presence of nigericin and monensin. The series is classed as ADME, cell-based, Lysosome. The conditions noted are these: fa2n-4, 5 min. The method in brief:
as §1

The nature of series [15]: Drug uptake in lysosomes of human Fa2N-4 cells assessed as cellular partitioning at 1 uM after 5 mins by LC-MS analysis in presence of ammonium chloride, nigericin and monensin. The series is classed as ADME, cell-based, Lysosome. The following applies: fa2n-4, 5 min. The method in brief: as §1
A short description of series [16]: Drug uptake in lysosomes of human Fa2N-4 cells assessed as cellular partitioning at 1 uM after 5 mins by LC-MS analysis in presence of astemizole. Type of series: ADME, cell-based, Lysosome. The conditions noted are these: fa2n-4, 5 min. The method in brief: as §1
The nature of series [17]: Drug uptake in lysosomes of human Fa2N-4 cells assessed as cellular partitioning at 1 uM after 5 mins by LC-MS analysis in presence of dextromethorphan. Type of series: ADME, cell-based, Lysosome. The conditions noted are these: fa2n-4, 5 min. The method in brief:
as §1

A short description of series [18]: Drug uptake in lysosomes of human Fa2N-4 cells assessed as cellular partitioning at 1 uM after 5 mins by LC-MS analysis in presence of chloroquine. The series is classed as ADME, cell-based, Lysosome. The following applies: fa2n-4, 5 min. The method in brief:
as §2

Series [19] can be described thus: Drug uptake in lysosomes of human Fa2N-4 cells assessed as cellular partitioning at 1 uM after 5 mins by LC-MS analysis in presence of imipramine. The series is classed as ADME, cell-based, Lysosome. The conditions noted are these: fa2n-4, 5 min. The essentials: as §1
The nature of series [20]: Drug uptake in lysosomes of human Fa2N-4 cells assessed as cellular partitioning at 1 uM after 5 mins by LC-MS analysis in presence of diclofenac. The series is classed as ADME, cell-based, Lysosome. The conditions noted are these: fa2n-4, 5 min. The essentials:
as §1

Series [21] is described as follows: Drug uptake in lysosomes of human Fa2N-4 cells assessed as cellular partitioning at 1 uM after 5 mins by LC-MS analysis in presence of rifampin. The conditions noted are these: fa2n-4, 5 min. The series is classed as ADME, cell-based, Lysosome. The essentials: as §1
Series [22] in a line: Drug uptake in lysosomes of human Fa2N-4 cells assessed as cellular partitioning at 1 uM after 5 mins by LC-MS analysis in presence of atorvastatin. The conditions noted are these: fa2n-4, 5 min. The series is classed as ADME, cell-based, Lysosome. The essentials:
as §1

For the molecule `Fc1ccc([C@@H]2CCNC[C@H]2COc2ccc3c(c2)OCO3)cc1` [PAROXETINE], the half-inhibitory concentration (IC50) in series [1] came out at 130 µM.
Turning to `O=C(O)COCCN1CCN(C(c2ccccc2)c2ccc(Cl)cc2)CC1` (stereo not given) [CETIRIZINE], in [1], the half-maximal inhibitory concentration (IC50) was above 500 µM.
Consider `CCN(CC)Cc1cc(Nc2ccnc3cc(Cl)ccc23)ccc1O` [AMODIAQUINE], for which the 50% inhibitory concentration (IC50) in series [1] was above 500 µM. Moreover, the inhibition at 0.5 h, 500 µM in [2] was above 25%.
For `CC(C)n1c(/C=C/C(O)CC(O)CC(=O)O)c(-c2ccc(F)cc2)c2ccccc21` (stereo not given) [FLUVASTATIN], in series [1], the IC50 is above 500 µM.
`CS(=O)(=O)CCNCc1ccc(-c2ccc3ncnc(Nc4ccc(OCc5cccc(F)c5)c(Cl)c4)c3c2)o1` [LAPATINIB]: the 50% inhibitory concentration (IC50) in series [1] is 380 µM.
Still for that read-out and setting: the value for `CNCCC(Oc1ccc(C(F)(F)F)cc1)c1ccccc1` (stereo not given) [FLUOXETINE] was 150 µM; that for `CC(=O)Nc1ccc(O)cc1` [ACETAMINOPHEN] was above 500 µM.
For `CNCCCN1c2ccccc2CCc2ccccc21` [DESIPRAMINE], in series [1], the half-maximal inhibitory concentration (IC50) came out at 220 µM.
Same read-out and setting: for `CCN1CCC[C@H]1CNC(=O)c1c(O)c(Cl)cc(Cl)c1OC` [RACLOPRIDE] the value was above 500 µM; for `OC(Cn1cncn1)(Cn1cncn1)c1ccc(F)cc1F` [FLUCONAZOLE], above 500 µM.
As to `CC(CCc1ccccc1)NCC(O)c1ccc(O)c(C(N)=O)c1` (stereo not given) [LABETALOL], in series [1], the IC50 was above 500 µM. For the same molecule, the inhibition at 0.5 h, 500 µM in series [2] is above 25%.
As to `CCN(CC)CCCC(C)Nc1ccnc2cc(Cl)ccc12` (stereo not given) [CHLOROQUINE], the IC50 in series [1] is 220 µM.
On to `CN1C(C(=O)Nc2ccccn2)=C(O)c2sccc2S1(=O)=O` [TENOXICAM], for which the IC50 in series [1] is above 500 µM.
Consider `CC(C)c1c(C(=O)Nc2ccccc2)c(-c2ccccc2)c(-c2ccc(F)cc2)n1CC[C@@H](O)C[C@@H](O)CC(=O)O` [ATORVASTATIN], for which, in series [1], the half-maximal inhibitory concentration (IC50) was above 500 µM. Moreover, the results for the Drug uptake in series [3] and in series [4] were below 11 pmol and 34 pmol, respectively.
On to `O=C(c1ccccc1)c1ccc2n1CCC2C(=O)O` (stereo not given) [KETOROLAC], for which the IC50 in series [1] was above 500 µM.
On the same count and under the same terms, for `CC(C(=O)O)c1cccc(C(=O)c2ccccc2)c1` (stereo not given) [KETOPROFEN] the value was above 500 µM; for `COc1ccc(CCN2CCC(Nc3nc4ccccc4n3Cc3ccc(F)cc3)CC2)cc1` [ASTEMIZOLE], 110 µM; for `CC[C@H](C)C(=O)O[C@H]1C[C@H](O)C=C2C=C[C@H](C)[C@H](CC[C@@H](O)C[C@@H](O)CC(=O)O)[C@H]21` [PRAVASTATIN], above 500 µM.
Same read-out and setting: the value for `CC(C)Cc1ccc(C(C)C(=O)O)cc1` (stereo not given) [IBUPROFEN] was above 500 µM; that for `O=C(O)Cc1ccccc1Nc1c(Cl)cccc1Cl` [DICLOFENAC] was above 500 µM.
Regarding `CC(C)NCC(O)COc1cccc2ccccc12` (stereo not given) [PROPRANOLOL], the Drug uptake result was “Not Active” in series [5]; 189 pmol in series [3]; “Not Active” in series [4]; “Not Active” in series [6]; “Not Active” in series [7]; “Not Active” in series [8]. Also, the Drug uptake entry is listed as “Not Active” in [9]; “Not Active” in series [10]; “Active” in series [11]; “Not Active” in series [12]; “Not Active” in [13]; “Not Active” in series [14]. Also, the Drug uptake result in series [15] is recorded as “Not Active”; in series [16], “Not Active”; in series [17], “Not Active”; in [18] it was “Not Active”; in [19], “Not Active”; in series [20], “Active”. Also, the Drug uptake result in series [21] and in [22] was “Active” in each case.
In the case of `CC(C)c1nc(N(C)S(C)(=O)=O)nc(-c2ccc(F)cc2)c1/C=C/[C@@H](O)C[C@@H](O)CC(=O)O` [ROSUVASTATIN], the 50% inhibitory concentration (IC50) in series [1] was above 500 µM.
Still for that read-out and setting: the value for `C#Cc1cccc(Nc2ncnc3cc(OCCOC)c(OCCOC)cc23)c1` [ERLOTINIB] was above 500 µM.
The same measure, in the same setting: for `CN(C)CCCN1c2ccccc2CCc2ccccc21` [IMIPRAMINE] the value was 260 µM.
For the molecule `COc1ccc2c(c1)[C@]13CCCC[C@@H]1[C@H](C2)N(C)CC3` [DEXTROMETHORPHAN], the half-maximal inhibitory concentration (IC50) in series [1] is above 500 µM. Further, the inhibition at 0.5 h, 500 µM in series [2] is above 25%.
As for `COC(=O)C1=C(C)NC(C)=C(C(=O)OC)C1c1ccccc1[N+](=O)[O-]` [NIFEDIPINE], the IC50 in series [1] is above 500 µM.
